Experimental data reported in article PMC3153576 (Biochemistry, 2011).

Legend:
Type in all cases: binding
PRMT1 = PRMT1 (Rattus norvegicus, UniProt Q63009); test: Stopped-flow dissociation from PRMT1; settings: compared with second phase in methylation course
PRMT1-SAH complex [1] = biological target: T1, PRMT1-SAH complex (Rattus norvegicus, UniProt Q63009); test: Stopped-flow dissociation from PRMT1-SAH; settings: 100 μM SAH
Method in brief: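 Trapping experiment using rat His-PRMT1. 0.4 μM fluorescein-labelled H4 peptide (H4FLme1 or H4FLme2) was premixed with 2 μM PRMT1 and 100 μM SAH, then rapidly mixed with 50 μM unlabelled H4(1–20). Fluorescence recovery read at ex 495 nm, 510 nm long-pass emission; 4–6 injections averaged; double-exponential fit.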

PRMT1-SAH complex [2] = biological target: T1, PRMT1-SAH complex; test: Stopped-flow association with PRMT1-SAH
Method in brief: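 His-tagged rat PRMT1 expressed in E. coli and Ni-resin purified. PRMT1 (2, 4, 6 μM) was preincubated with 100 μM SAH, then rapidly mixed with 0.4 μM fluorescein-labelled H4 peptide. Fluorescence quench read at ex 495 nm, 510 nm long-pass emission; 4–6 shots averaged. Traces fit double-exponential; kobs versus PRMT1 fit to two-step model for k1, k−1, k2, k−2.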

T1 sequence (Q63009 whole entry, one chain of several): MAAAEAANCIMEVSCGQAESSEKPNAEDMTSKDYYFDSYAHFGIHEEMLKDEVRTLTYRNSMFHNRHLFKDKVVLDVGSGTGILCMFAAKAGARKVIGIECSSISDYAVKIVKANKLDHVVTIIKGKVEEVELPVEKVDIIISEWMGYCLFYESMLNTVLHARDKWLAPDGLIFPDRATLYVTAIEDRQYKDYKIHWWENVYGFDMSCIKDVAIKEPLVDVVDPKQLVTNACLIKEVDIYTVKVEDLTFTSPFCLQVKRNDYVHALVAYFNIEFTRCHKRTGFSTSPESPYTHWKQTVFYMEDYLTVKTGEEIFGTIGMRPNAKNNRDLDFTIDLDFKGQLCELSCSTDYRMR
Chain of PRMT1 (Q63009 whole entry): as the sequence (Q63009 whole entry, one chain of several) above

| Substance | Dissociation rate constant relative to slow-phase (methylation) rate constants (PRMT1) | koff from PRMT1-SAH relative to apo-PRMT1 (PRMT1-SAH complex [1]) | Observed first-order rate constant for binding (kobs) (PRMT1-SAH complex [2]; 2 μM PRMT1 in presence of the cofactor) [s⁻¹] | Association rate constant with PRMT1-SAH relative to apo PRMT1 (PRMT1-SAH complex [2]; 100 μM SAH) | k2 + k−2 (plateau of the slow phase) (PRMT1-SAH complex [2]; two-step binding model (eq 5), 100 μM SAH, 30°C) [s⁻¹] |
| --- | --- | --- | --- | --- | --- |
| Ac-SGRme1GKGGKGDpr(FL)GKGGAKRHRK [H4FLme1] | several thousand-fold larger | about three-fold lower | 248 ± 3 | two-fold higher | 36 ± 2 |
| Ac-SGRme2GKGGKGDpr(FL)GKGGAKRHRK [H4FLme2] | several thousand-fold larger |  |  |  |  |
